The source made the active and inactive calls. No cut-off for these calls is given here.
Experiments:
Mus musculus [1] = assay: Toxicity in athymic nude mouse xenografted with human NCI-H1435 cells expressing CES2 gene at 3 to 4 mg/kg, iv administered on day 7, 14 and 21 after tumor implantation; type: organism-based; design: dose 3-4 mg/kg, route intravenous; conditions: in vivo
NCI-H1435 [2] = assay: Antitumor activity against human NCI-H1435 cells expressing CES2 gene xenografted in athymic nude mouse assessed as inhibition of tumor growth at 2.5 mg/kg, iv administered on day 7, 14 and 21 after tumor implantation; type: functional, organism-based; design: dose 2.5 mg/kg
In short: (§1)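 Athymic nude females, 4–6 weeks old, given ~2 × 10⁶ H1435 cells s.c. in the left flank on day 0; 10 mice/group. I.v. tail-vein doses (Dox-equivalent mg/kg) in 5% DMSO/95% D5W on days 7, 14 and 21, with all groups retreated on days 56, 63 and 70; vehicle controls. Caliper volume π × short² × long/6. Cube roots analysed with day-7 size as baseline covariate, by period.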

Mus musculus [3] = assay: Toxicity in athymic nude mouse xenografted with human NCI-H1435 cells expressing CES2 gene assessed as lipid […] in hepatocytes administered with six iv injection of 3 to 4 mg/kg by hematoxylin/eosin staining-based microscopy; type: organism-based, Hepatocyte; design: dose 3-4 mg/kg, route intravenous
In short: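 Female athymic nude mice, 4–6 weeks old, 10 per group. About 2 × 10⁶ H1435 cells were implanted s.c. into the left flank. I.v. tail-vein doses (Dox-equivalent) were given on days 7, 14, 21, 56, 63 and 70 in 5% DMSO/95% D5W. At sacrifice, organs were fixed in 10% formalin for 24 h and paraffin-embedded. Sections were cut at 4 µm and stained with hematoxylin/eosin for microscopy.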

NCI-H1435 [4] = assay: Antitumor activity against human NCI-H1435 cells expressing CES2 gene xenografted in pentyl PABC-doxazolidine-pretreated athymic nude mouse assessed as inhibition of tumor growth at 2.5 mg/kg, iv administered on day 56 after tumor implantation; type: functional, organism-based; design: dose 2.5 mg/kg; in short: as §1
NCI-H1435 [5] = assay: Antitumor activity against human NCI-H1435 cells expressing CES2 gene xenografted in pentyl PABC-doxazolidine-pretreated athymic nude mouse assessed as inhibition of tumor growth at 2.5 mg/kg, iv administered on day 70 after tumor implantation; type: functional, organism-based; design: dose 2.5 mg/kg; in short: as §1
Mus musculus [6] = assay: Toxicity in athymic nude mouse xenografted with human NCI-H1435 cells expressing CES2 gene assessed as appearance of fibrotic damage in heart tissue administered with six iv injection of 2.5 mg/kg by hematoxylin/eosin staining-based microscopy; type: organism-based; design: dose 2.5 mg/kg, route intravenous; conditions: in vivo
In short: (§2)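 Hearts and livers taken from the H1435 nude-mouse study (six i.v. injections) after CO₂/cervical dislocation. Fixed in 10% formalin for 24 h, paraffin-embedded, and cut at 4 µm. Slides deparaffinized in xylene and ethanol, stained with Mayer's hematoxylin for 2 min, blued in 1% ammonium hydroxide, and counterstained with eosin for 30 s. Examined by light microscopy.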

Mus musculus [7] = assay: Toxicity in athymic nude mouse xenografted with human NCI-H1435 cells expressing CES2 gene assessed as vacuolar degeneration of kidney tissue administered with six iv injection of 2.5 mg/kg by hematoxylin/eosin staining-based microscopy; type: organism-based; design: dose 2.5 mg/kg, route intravenous; conditions: in vivo
In short: (§3)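 Kidney and ileum taken from the H1435 nude-mouse study (six i.v. injections). Formalin-fixed for 24 h, paraffin-embedded, and cut into 4 µm sections. Sections deparaffinized in xylene, rehydrated through an ethanol series, stained in Harris hematoxylin for 50 s with eosin, then dehydrated and mounted. Morphology assessed by microscopy.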

Mus musculus [8] = assay: Toxicity in athymic nude mouse xenografted with human NCI-H1435 cells expressing CES2 gene assessed as vacuolar damage in ileum administered with six iv injection of 2.5 mg/kg by hematoxylin/eosin staining-based microscopy; type: organism-based; design: dose 2.5 mg/kg, route intravenous; conditions: in vivo; in short: as §3
Mus musculus [9] = assay: Toxicity in athymic nude mouse xenografted with human NCI-H1435 cells expressing CES2 gene assessed as inflammatory cell infiltration in ileum administered with six iv injection of 2.5 mg/kg by hematoxylin/eosin staining-based microscopy; type: organism-based; design: dose 2.5 mg/kg, route intravenous; conditions: in vivo; in short: as §3
NCI-H1435 [10] = assay: Antitumor activity against human NCI-H1435 cells expressing CES2 gene xenografted in pentyl PABC-doxazolidine-pretreated athymic nude mouse assessed as inhibition of tumor growth at 2.5 mg/kg, iv administered on day 63 after tumor implantation; type: functional, organism-based; design: dose 2.5 mg/kg; in short: as §1
Mus musculus [11] = assay: Toxicity in NOD/SCID mouse xenografted with human HepG2 cells expressing CES2 gene assessed as occurrence of diarrhea at 3 mg/kg, iv administered on day 7, 14 and 21 after tumor implantation; type: organism-based; design: dose 3 mg/kg, route intravenous; conditions: in vivo
HepG2 = assay: Antitumor activity against human HepG2 cells expressing CES2 gene xenografted in NOD/SCID mouse assessed as inhibition of tumor growth at 4 to 5 mg/kg, iv administered on day 7, 14 and 21 after tumor implantation; type: functional, organism-based
In short: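 NOD/SCID females, 4–6 weeks old, each given ~1.5 × 10⁷ N-Hep G2 cells s.c. in the left flank; 10 mice/group. Dosed i.v. by tail vein on days 7, 14 and 21, in mg/kg Dox-equivalent, from DMSO diluted into D5W (5% DMSO/95% D5W), 100 µL/mouse. Vehicle-only controls. The 3 mg/kg group was redosed at 5 mg/kg on days 45 and 52. Tumor volume (π × short diameter² × long diameter/6) measured weekly.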

[12] = Toxicity in NOD/SCID mouse xenografted with human HepG2 cells expressing CES2 gene assessed as mortality rate at 3 mg/kg, iv administered on day 7, 14 and 21 after tumor implantation; type: organism-based; design: dose 3 mg/kg, route intravenous; conditions: in vivo, read-out: Activity
In short: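 Female NOD/SCID mice, 4–6 weeks old, 10 per group. About 1.5 × 10⁷ N-Hep G2 cells were injected s.c. into the left flank. Tail-vein i.v. dosing (mg/kg Dox-equivalent weight) was given on days 7, 14 and 21. Vehicle was 5% DMSO/95% D5W, and controls received vehicle only. Body weight was measured weekly over the first 5 weeks. Survival was followed to study end.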

NCI-H1435 [13] = assay: Antitumor activity against human NCI-H1435 cells expressing CES2 gene xenografted in athymic nude mouse assessed as slowing of tumor growth at 2.5 mg/kg, iv administered as three weekly infusion from day 21 to 56 after tumor implantation; type: functional, organism-based; design: dose 2.5 mg/kg; in short: as §1
NCI-H1435 [14] = assay: Antitumor activity against human NCI-H1435 cells expressing CES2 gene xenografted in athymic nude mouse assessed as reduction in tumor size at 2.5 mg/kg, iv administered on day 7, 14 and 21 after tumor implantation; type: functional, organism-based; design: dose 2.5 mg/kg; in short: as §1
Mus musculus [15] = assay: Toxicity in athymic nude mouse xenografted with human NCI-H1435 cells expressing CES2 gene assessed as occurrence of fatty liver administered with six iv injection of 2.5 mg/kg by hematoxylin/eosin staining-based microscopy; type: organism-based; design: dose 2.5 mg/kg, route intravenous; conditions: in vivo; in short: as §2
Mus musculus [16] = assay: Toxicity in athymic nude mouse xenografted with human NCI-H1435 cells expressing CES2 gene assessed as occurrence of cardiomyocyte necrosis administered with six iv injection of 2.5 mg/kg by hematoxylin/eosin staining-based microscopy; type: organism-based; design: dose 2.5 mg/kg, route intravenous; conditions: in vivo; in short: as §2
Mus musculus [17] = assay: Toxicity in athymic nude mouse xenografted with human NCI-H1435 cells expressing CES2 gene assessed as occurrence of diarrhea at 3 to 4 mg/kg, iv administered on day 7, 14 and 21 after tumor implantation; type: organism-based; design: dose 3-4 mg/kg, route intravenous; conditions: in vivo
Mus musculus [18] = assay: Toxicity in athymic nude mouse xenografted with human NCI-H1435 cells expressing CES2 gene assessed as uniformity in punktate staining pattern of hepatocytes administered with six iv injection of 2.5 mg/kg by hematoxylin/eosin staining-based microscopy; type: organism-based, Hepatocyte; design: dose 2.5 mg/kg, route intravenous; in short: as §2
Mus musculus [19] = assay: Toxicity in athymic nude mouse xenografted with human NCI-H1435 cells expressing CES2 gene assessed as myofibril disorganization and vacuolization of heart tissue administered with six iv injection of 2.5 mg/kg by hematoxylin/eosin staining-based microscopy; type: organism-based; design: dose 2.5 mg/kg, route intravenous; conditions: in vivo; in short: as §2

Row | Compound | Activity (Mus musculus [1]) | inhibition (NCI-H1435 [2]) | Activity (Mus musculus [3]) | inhibition (NCI-H1435 [4]) | inhibition (NCI-H1435 [5]) | Activity (Mus musculus [6]) | Activity (Mus musculus [7]) | Activity (Mus musculus [8]) | Activity (Mus musculus [9]) | inhibition (NCI-H1435 [10]) | Activity (Mus musculus [11]) | inhibition (HepG2) | mortality [12] | Activity (NCI-H1435 [13]) | Activity (NCI-H1435 [14]) | Activity (Mus musculus [15]) | Activity (Mus musculus [16]) | Activity (Mus musculus [17]) | Activity (Mus musculus [18]) | Activity (Mus musculus [19])
1 | COc1cccc2c1C(=O)c1c(O)c3c(c(O)c1C2=O)C[C@@](O)(C(=O)CO)C[C@@H]3O[C@H]1C[C@H](N)[C@H](O)[C@H](C)O1 [DOXORUBICIN] | Non-toxic | Active | Toxic | inactive | inactive | Toxic | Toxic | Non-toxic | Non-toxic | inactive | Non-toxic | Active | 70% | Active | Active | Non-toxic | Toxic | Non-toxic | Non-toxic | Toxic
2 | COc1cccc2c1C(=O)c1c(O)c3c(c(O)c1C2=O)C[C@@](O)(C(=O)CO)C[C@@H]3O[C@H]1C[C@@H]2NCO[C@@H]2[C@H](C)O1 [DOXAZOLIDINE] |  |  | Toxic |  |  |  |  |  |  |  |  |  |  |  |  |  |  |  |  | 

Source: ChEMBL document CHEMBL1153806, “Preclinical efficacy of a carboxylesterase 2-activated prodrug of doxazolidine” (J Med Chem, 2009)
